Test results reported in ChEMBL document CHEMBL3612066, “Design, Synthesis, and Biological Evaluation of Pyrazolo[1,5-a]pyridine-3-carboxamides as Novel Antitubercular Agents” (ACS Med Chem Lett, 2015).
In brackets after ≈: the same amount, converted by molar mass.

What was measured:
Format in all cases: functional
[1] = system: Mycobacterium tuberculosis; experiment: Antitubercular activity against multidrug-resistant Mycobacterium tuberculosis UAl9804 after 7 days by autoluminescent assay; details: UAl9804, 168 h
In short: (§1)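 Autoluminescent assay against MDR clinical isolates (3495, P71, 9804, 4768, P163). Bacterial growth was read as bioluminescence intensity with no added substrate. MIC values are means of two independent experiments.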

[2] = system: Mycobacterium tuberculosis; experiment: Antitubercular activity against multidrug-resistant Mycobacterium tuberculosis UAlP7 after 7 days by autoluminescent assay; details: UAlP7, 168 h; in short: as §1
[3] = system: Mycobacterium tuberculosis; experiment: Antitubercular activity against multidrug-resistant Mycobacterium tuberculosis UAl4768 after 7 days by autoluminescent assay; details: UAl4768, 168 h; in short: as §1
[4] = system: Mycobacterium tuberculosis; experiment: Antitubercular activity against multidrug-resistant Mycobacterium tuberculosis UAlP163 after 7 days by autoluminescent assay; details: UAlP163, 168 h; in short: as §1
[5] = system: Mycobacterium tuberculosis; experiment: Antitubercular activity against multidrug-resistant Mycobacterium tuberculosis UAl3495 after 7 days by autoluminescent assay; details: UAl3495, 168 h; in short: as §1

| SMILES | MIC [1] | MIC [2] | MIC [3] | MIC [4] | MIC [5] |
| --- | --- | --- | --- | --- | --- |
| Cc1nn2ccc(Cl)cc2c1C(=O)NCc1ccc(N2CCC(c3ccc(OC(F)(F)F)cc3)CC2)cc1 | < 0.184 µM | < 0.184 µM | < 0.184 µM | < 0.184 µM |  |
| Cc1ccn2nc(C)c(C(=O)NCc3ccc(N4CCC(c5ccc(OC(F)(F)F)cc5)CC4)cc3)c2c1 | < 0.383 µM | < 0.383 µM | < 0.383 µM | < 0.383 µM | 1.91 µM (≈ 1 µg/mL) |
| COc1ccn2nc(C)c(C(=O)NCc3ccc(N4CCC(c5ccc(OC(F)(F)F)cc5)CC4)cc3)c2c1 | < 0.0111 µM | 0.0111 µM (≈ 0.00598 µg/mL) | 0.0111 µM (≈ 0.00598 µg/mL) | 0.0111 µM (≈ 0.00598 µg/mL) | 0.0223 µM (≈ 0.012 µg/mL) |
| CCc1nn2ccc(Cl)cc2c1C(=O)NCc1ccc(N2CCC(c3ccc(OC(F)(F)F)cc3)CC2)cc1 | < 0.0359 µM | 0.0718 µM (≈ 0.04 µg/mL) | 0.0359 µM (≈ 0.02 µg/mL) | < 0.0359 µM |  |
